Data reported in PubChem BioAssay.
Calls of active or inactive are those of the source.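 Rule for the calls, unless noted: active = inhibition of the reporter signal at or above 50%; inactive = inhibition below 50%.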

What was measured:
[1] = inhibitors of TNFa-induced NFkB p65 translocation, primary screen, imaging, HUVEC, MLSMR starter and 10KST1 sets (AID 438;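 active = inhibition above 20% together with a positive visual image hit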;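 note: compound added about 3h40 before a 20 min TNFalpha stimulation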;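 for inhibition: signal is the nuclear over cytoplasmic p65 intensity ratio per well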); settings: HUVEC TNFa-induced p65 nuclear translocation; cell count: measured here: nuclei count (cytotoxicity indicator), at 2.08 µM; inhibition: at 2 µM, stronger effect = higher value, 0% TNFa-plus-vehicle, 100% no-TNFa wells
[2] = reduction of polyQ htt aggregates in cells – imaging, exon1htt(103Q)mCFP cells, high-content imaging, primary screen (AID 483;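 active = visual image review flags a hit and inhibition of aggregation exceeds 20%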;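 note: compound exposure lasted 3 days before fixation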;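 for nuclei count: percent of the per-plate median nuclei count of sample wells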); settings: exon1htt(103Q)mCFP cell line, aggregate imaging, at 2 µM; inhibition of aggregation: stronger effect = higher value; nuclei count: measured here: cell count, toxicity
[3] = endothelial E-selectin expression blockers – imaging, HUVEC, immunofluorescence, MLSMR starter and 10KST1 sets, primary screen (AID 487;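 active = visually confirmed hit in the image check and inhibition above 20%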;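 for inhibition: signal is fraction of cell area covered by stained E-selectin grains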;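 for nuclei count: 100% = median nuclei count of all wells on the same plate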); settings: HUVEC TNFalpha-induced E-selectin immunofluorescence imaging, at 2 µM; inhibition: stronger effect = higher value; nuclei count: measured here: cell number, toxicity
[4] = biological target: Voltage-gated potassium channel subunit beta-2 (Rattus norvegicus) (UniProt P62483); experiment: inhibitors of rat Kvbeta2 reductase activity – biochemical, NADPH fluorescence, primary screen (AID 622;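 active = fluorescence slope higher than the sample average by over 3 SD, cut at about -0.22 in these data, passing the limit was not always enough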;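 note: slope of raw intensity against log time taken from 70 to 1610 s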); settings: recombinant KvBeta, 4-cyanobenzaldehyde reduction, at 10 µM, stronger effect = higher value
[5] = biological target: Voltage-gated potassium channel subunit beta-2 (Rattus norvegicus) (UniProt P62483); experiment: enhancers of rat Kvbeta2 NADPH turnover – biochemical, NADPH fluorescence, primary screen (AID 623;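 active = NADPH fluorescence slope more negative than the mean of all samples by about 3 SD, 99.7% confidence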;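 note: fluorescence intensity change per second fitted from 20 to 320 s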); settings: Recombinant KvBeta, NADPH fluorescence decrease slope, 10 min; at 10 µM; stronger effect = lower value
[6] = biological target: Muscarinic acetylcholine receptor M4 (Homo sapiens) (UniProt P08173); experiment: M4-linked GIRK flux change, two-sided – cell-based, HEK293 M4/GIRK, thallium flux, BTC-AM, M4 allosteric agonist project, primary screen (AID 625;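 active = fluorescence slope after compound addition differing from the mean of all tested samples at 99.7% confidence, mostly higher but some lower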;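 note: thallium influx through GIRK channels coupled to M4 in HEK293 cells with BTC-AM dye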); settings: at 10 µM, actives lie on both sides
Method in brief: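 System: HEK293 cells with M4 receptor and GIRK channels | Incubation: Cells overnight at 37 °C, BTC-AM loading 1 h, reads 2 min total | Technique: Kinetic BTC-AM fluorescence sampled at 1 Hz, 10 s pre-addition baseline | Measure: Post-addition slope, 15–24 s, of baseline-normalized fluorescence | Control set: Carbachol positive, DMSO negative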

[7] = blockers of RIG-like receptor reporter activation – cell-based, Sendai virus stimulus, luciferase, 10K MLSCN set, TLR/RLR signaling modifier project, primary screen (AID 602276;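 active = inhibition at or above 50% at 10 µM; inactive = inhibition below 50%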;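 note: firefly luciferase from ISG56 promoter only with Renilla not read in this screen; 0% = Sendai virus plus DMSO and 100% = medium plus DMSO without virus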); settings: HEK293 RL24 IRF3 luciferase reporter, at 10 µM, stronger effect = higher value
[8] = TLR3 IRF3 reporter activation blockers – cell-based, poly I:C stimulus, luciferase, 10K MLSCN set, primary screen (AID 602277); settings: HEK293-TLR3 RL24 IRF3 luciferase reporter, at 10 µM, stronger effect = higher value

Sequence of Muscarinic acetylcholine receptor M4 (Homo sapiens) (P08173 whole entry, looked up): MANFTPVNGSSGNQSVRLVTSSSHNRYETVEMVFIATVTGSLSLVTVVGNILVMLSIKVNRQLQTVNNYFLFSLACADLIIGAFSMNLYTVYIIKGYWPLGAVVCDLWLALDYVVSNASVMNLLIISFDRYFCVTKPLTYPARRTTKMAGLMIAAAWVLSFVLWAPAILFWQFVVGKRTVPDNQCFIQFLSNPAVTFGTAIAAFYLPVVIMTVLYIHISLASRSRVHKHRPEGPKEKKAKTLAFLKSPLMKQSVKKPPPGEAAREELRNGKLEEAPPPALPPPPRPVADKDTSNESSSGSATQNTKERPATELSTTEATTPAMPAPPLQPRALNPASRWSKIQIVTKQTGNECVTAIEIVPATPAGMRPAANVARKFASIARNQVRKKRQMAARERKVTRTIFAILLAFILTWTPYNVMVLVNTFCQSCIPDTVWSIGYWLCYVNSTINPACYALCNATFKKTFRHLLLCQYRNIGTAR
Sequence of Voltage-gated potassium channel subunit beta-2 (Rattus norvegicus) (P62483 whole entry, looked up): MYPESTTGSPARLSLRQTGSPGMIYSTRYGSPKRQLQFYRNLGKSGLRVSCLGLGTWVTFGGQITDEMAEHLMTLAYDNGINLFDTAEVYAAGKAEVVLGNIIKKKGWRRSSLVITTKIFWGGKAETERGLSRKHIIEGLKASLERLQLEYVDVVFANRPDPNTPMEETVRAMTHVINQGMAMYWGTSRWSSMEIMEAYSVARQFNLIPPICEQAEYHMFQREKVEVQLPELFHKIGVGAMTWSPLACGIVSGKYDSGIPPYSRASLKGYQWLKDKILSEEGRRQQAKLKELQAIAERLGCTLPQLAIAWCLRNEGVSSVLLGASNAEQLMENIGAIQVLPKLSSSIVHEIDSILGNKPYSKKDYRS

| SMILES | cell count [1] | inhibition [1] | inhibition of aggregation [2] | nuclei count [2] [%] | inhibition [3] | nuclei count [3] [%] | fluorescence slope [4] | NADPH fluorescence slope [5] | fluorescence slope [6] | inhibition [7] | inhibition [8] |
| --- | --- | --- | --- | --- | --- | --- | --- | --- | --- | --- | --- |
| Cc1ccc(S(=O)(=O)CCc2nnc(NC(=O)c3cnccn3)s2)cc1 | 578 | -46.9% (inactive) | -22.9% (inactive) | 116 | -82.9% (inactive) | 117 | -0.407 (inactive) | -8.1e-06 (inactive) | 0.00653 (inactive) | 10.8% (inactive) | 22.5% (inactive) |
| O=C(CSc1ncccn1)c1ccccc1Br | 483 | 2.9% (inactive) | 0.9% (inactive) | 114 | 1.5% (inactive) | 103 | -0.582 (inactive) | -0.000119 (inactive) | 0.00475 (inactive) | -24.3% (inactive) | -65.9% (inactive) |
| Cc1ccc(NC(=O)CC2Nc3ccccc3NC2=O)cc1Cl (stereo not drawn) | 357 | 1.4% (inactive) | 14.7% (inactive) | 84.3 | -45.4% (inactive) | 99.7 | -0.545 (inactive) | -1.9e-05 (inactive) | 0.00597 (inactive) | -4.9% (inactive) | -16.9% (inactive) |
| Cc1cc(NC(=O)CS(=O)(=O)c2cn(Cc3cccc(F)c3)c3ccccc23)no1 | 815 | -6.6% (inactive) | 6.9% (inactive) | 116 | -94.1% (inactive) | 107 | -0.262 (inactive) | -2.4e-05 (inactive) | 0.00574 (inactive) | 11.5% (inactive) | 0.399% (inactive) |
| CCOc1ccccc1-c1nc(-c2ccc(NC(=O)Cc3ccccc3OC)cc2)no1 | 484 | -5% (inactive) | -2.4% (inactive) | 87.4 | -54.6% (inactive) | 111 | -0.527 (inactive) | -3.1e-05 (inactive) | 0.0078 (inactive) | -18.2% (inactive) | -34.8% (inactive) |
| O=C(NCc1cccnc1)c1cn(CCc2ccccc2)nn1 | 569 | -0.4% (inactive) | -18.3% (inactive) | 98.8 | -48.9% (inactive) | 110 | -0.31 (inactive) | -2.1e-05 (inactive) | 0.0065 (inactive) | 10.9% (inactive) | 16.6% (inactive) |
| COc1ccc(-n2c(COc3ccccc3)nnc2SCc2ccc(C#N)cc2)cc1 | 687 | -7.7% (inactive) | -21% (inactive) | 56.4 | -58.1% (inactive) | 95.8 | -0.543 (inactive) | -5.8e-05 (inactive) | 0.00479 (inactive) | 3.44% (inactive) | 19.5% (inactive) |
| CN(C)S(=O)(=O)c1ccc2c(c1)C(CC(=O)O)OC2=O (stereo not drawn) | 616 | 2.3% (inactive) | 13.2% (inactive) | 109 | 27.5% (inactive) | 105 | -0.511 (inactive) | 0.000172 (inactive) | 0.00625 (inactive) | 17.3% (inactive) | 26.3% (inactive) |
| CCOC(=O)N1CCC2(CC1)CC(=O)c1c(ccc3oc(C(=O)O)c(C)c13)O2 | 313 | -4.1% (inactive) | -17.7% (inactive) | 99 | -83.8% (inactive) | 105 | -0.413 (inactive) | -1.7e-05 (inactive) | 0.00564 (inactive) | 0.598% (inactive) | 11.3% (inactive) |
| Cc1nc2cc(CO)ccc2n1C | 425 | 4.7% (inactive) | 1% (inactive) | 92.7 | -12.6% (inactive) | 108 | -0.589 (inactive) | -3.5e-05 (inactive) | 0.00622 (inactive) | 2.69% (inactive) | 14.4% (inactive) |
| Cc1nc(Nc2nc(=O)c3ccccc3n2C)nc2c(C)cccc12 | 594 | 5.2% (inactive) | -282% (inactive) | 73.9 | -112% (inactive) | 156 | -0.348 (inactive) | -5e-06 (inactive) | 0.00486 (inactive) | 14.6% (inactive) | 22.9% (inactive) |
| COc1cccc(N2CCN(CC(=O)NCc3cccs3)CC2)c1 | 702 | -27.6% (inactive) | 20.4% (inactive) | 100 | 24.5% (inactive) | 99.5 | -0.318 (inactive) | -1.7e-05 (inactive) | 0.00733 (inactive) | 21.2% (inactive) | -6.45% (inactive) |
| O=C(CCSc1nnc(-c2ccncc2)o1)Nc1ccccc1 | 680 | -3.9% (inactive) | 1% (inactive) | 107 | -26.7% (inactive) | 114 | -0.512 (inactive) | -6.6e-05 (inactive) | 0.0061 (inactive) | 1.76% (inactive) | 12.2% (inactive) |
| O=C(CN1C(=O)CCSc2ccccc21)Nc1ccc(F)cc1 | 312 | 0.7% (inactive) | -6% (inactive) | 100 | -8.3% (inactive) | 110 | -0.473 (inactive) | 4.1e-05 (inactive) | 0.00664 (inactive) | -6.29% (inactive) | 2.08% (inactive) |
| CC1(C)OC(=O)C(=CNc2ccccc2)C(=O)O1 | 548 | 9.4% (inactive) | -4.1% (inactive) | 108 | 54.3% (inactive) | 102 | -0.617 (inactive) | -1.8e-06 (inactive) | 0.00548 (inactive) | -10% (inactive) | 99% (active) |
| Cc1ccc(-c2nnn(CC(=O)N(CC3CCCO3)C(C(=O)NC(C)(C)C)c3ccc(F)cc3)n2)o1 (stereo not drawn) | 415 | 5.7% (inactive) | 3.4% (inactive) | 112 | -64% (inactive) | 118 | -0.563 (inactive) | -3.8e-05 (inactive) | 0.00486 (inactive) | 9.86% (inactive) | 15.3% (inactive) |
| Cn1c(-c2ccccc2)c(CCO)c2ccccc21 | 578 | 13.7% (inactive) | -2.6% (inactive) | 88.3 | -60.6% (inactive) | 152 | -0.559 (inactive) | -3.6e-05 (inactive) | 0.00569 (inactive) | 6.84% (inactive) | 6.66% (inactive) |
| Cc1csc(OCc2ccc(C#N)cc2)n1 | 636 | -4.4% (inactive) | -1.8% (inactive) | 97.8 | -4.8% (inactive) | 114 | -0.6 (inactive) | -3.4e-05 (inactive) | 0.0082 (inactive) | 7.71% (inactive) | 5.79% (inactive) |
| CC1CCN(CC(O)COC2CCC(C(C)(C)C)CC2)CC1 (stereo not drawn) | 719 | -6.8% (inactive) | 1.9% (inactive) | 118 | -11.7% (inactive) | 111 | -0.453 (inactive) | -0.000251 (inactive) | 0.00347 (inactive) | 6.5% (inactive) | -5.56% (inactive) |
| CCOC(=O)c1nnn(-c2nonc2N)c1CN1CCc2ccccc2C1 | 200 | -3.9% (inactive) | -11.1% (inactive) | 80.6 | -18.4% (inactive) | 108 | -0.45 (inactive) | 4.7e-05 (inactive) | 0.00671 (inactive) | 6.68% (inactive) | 24.5% (inactive) |
| COCC(=O)NC(c1ccccc1)c1ccccc1 | 336 | 9.4% (inactive) | 4.5% (inactive) | 100 | -13.4% (inactive) | 122 | -0.561 (inactive) | -7e-05 (inactive) | 0.00683 (inactive) | 14.6% (inactive) | 19.5% (inactive) |
| O=C(O)CCCC(=O)NCCc1ccncc1 | 425 | 8.1% (inactive) | -3.6% (inactive) | 112 | 1.4% (inactive) | 112 | -0.519 (inactive) | -7e-06 (inactive) | 0.00581 (inactive) | 3.6% (inactive) | 33.4% (inactive) |
| CCOc1ccc(C(=O)N(Cc2ccc(N(C)C)cc2)C2CCS(=O)(=O)C2)cc1 (stereo not drawn) | 249 | -12.2% (inactive) | 2.5% (inactive) | 75 | -56.2% (inactive) | 96.7 | -0.618 (inactive) | -3.1e-05 (inactive) | 0.00328 (inactive) | 19.7% (inactive) | 23.5% (inactive) |
| Cc1cccc(C)c1NC(=O)CC(NCc1ccco1)C(=O)O (stereo not drawn) | 623 | -8.3% (inactive) | -5.4% (inactive) | 71.3 | 26.5% (inactive) | 105 | -0.364 (inactive) | -6.5e-05 (inactive) | 0.00596 (inactive) | 10.4% (inactive) | 23.1% (inactive) |
| Cc1cc(N2C(=O)C3C4C=CC(C4)C3C2=O)ccc1Br (stereo not drawn) | 775 | 18.7% (inactive) | 0.6% (inactive) | 110 | 98.6% (active) | 42 | -0.502 (inactive) | -5.3e-05 (inactive) | 0.00619 (inactive) | -31.9% (inactive) | 100% (active) |
| COc1ccc2c(C(F)(F)F)cc(=O)oc2c1C | 701 | -1.8% (inactive) | 0.8% (inactive) | 99.9 | -97% (inactive) | 111 | -0.428 (inactive) | 1.9e-05 (inactive) | 0.00456 (inactive) | 17% (inactive) | 11.3% (inactive) |
| Cc1noc(NS(=O)(=O)c2ccc(N3C(=O)c4ccccc4C3=O)cc2)c1C | 754 | -11.1% (inactive) | 6.1% (inactive) | 104 | -0.4% (inactive) | 93.6 | -0.533 (inactive) | -3.7e-05 (inactive) | 0.00521 (inactive) | 6.19% (inactive) | 25.2% (inactive) |
| CCOC(=O)Nc1ccc(OC)cc1S(=O)(=O)N1CCCCC1 | 714 | 3.3% (inactive) | -24% (inactive) | 87.3 | -14.6% (inactive) | 111 | -0.586 (inactive) | 2.6e-05 (inactive) | 0.00355 (inactive) | 11.7% (inactive) | 17% (inactive) |
